DSG3 Ab inh: human desmoglein-3 autoantibody binding inhibition | P32926 | binding (percent of control), % at 10 µM | actives 0.48% (n = 310,000) | DSG3-coupled beads, scFv-anti-DSG3-GFP binding, flow cytometry; active compounds read low;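 active means binding more than 3 SD below its plate's average and above zero; inconclusive means below that plate limit but binding exactly zero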;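 further: hits lower antibody fragment binding to DSG3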
Apaf-1 inh: inhibitors of human Apaf-1 apoptosome | inhibition, % at 20 µM | actives 0.71% (n = 330,000) | O14727 | reconstituted apoptosome caspase-3 activity, DEVD-Rh110 fluorescence; active means inhibition of at least 40% at 20 µM;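 further: plate controls were DMSO wells for no effect and DEVD-CHO caspase inhibitor wells for full effect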
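System: reconstituted apoptosome with Apaf-1, cytochrome c, caspase-9, procaspase-3, dATP; Signal: Rh110 fluorescence intensity; Schedule: 30 min compound preincubation, 50 min activation, room temperature; Reagent: cytochrome c trigger plus (Z-DEVD)2-Rh110 caspase-3 substrate.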
MEKK2 WT-MEK5: raises or lowers MEK5 binding to wildtype human MEKK2 PB1 domain; Q9Y2U5; bead flow cytometry, Alexa488-MEK5 binding to MEKK2 WT; actives lie on both sides; binding response (% of control), % at 10 µM; actives 1.1% (n = 290,000); AID 1531; in the data active means binding response below about 67% or above about 130%; inconclusive means no clear call, values can overlap the other calls; inactive means in between
MEKK2 mut-MEK5: signal of MEK5 binding to mutant human MEKK2 PB1 domain; AID 1530; actives 0.35% (n = 290,000); bead flow cytometry, Alexa488-MEK5 binding to MEKK2 mutant; percent response, % at 10 µM; in the data active means percent response above about 24%, passing the limit was not always enough
MEKK3 PB1 HTS: MEKK3-MEK5 PB1 interaction, increase or decrease; Q99759; bead-based flow cytometry, Alexa488-MEK5 binding to MEKK3; actives lie on both sides; 0 = blocked by unlabeled MEK5, 100 = vehicle; binding response (% of control), % at 10 µM; actives 1.4% (n = 290,000);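 active means binding response more than 3 SD above or below the average of its plate-row segment, actives on both sides; inconclusive means wells at one plate position flagged as instrument error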;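 further: Alexa488 bead fluorescence after subtracting the streptavidin-only scavenger bead signal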
UBC13 polyUb: human UBC13 polyubiquitination inhibition. P61088. UBC13 polyubiquitin chain formation, TR-FRET. inhibition, % at 20 µM. actives 0.47% (n = 330,000). AID 485273; in the data active means inhibition above about 45%, passing the limit was not always enough; inconclusive means no clear call, values can overlap the other calls
Numbers without * were called inactive; ? = inconclusive; . = not tested or not shown; [ ] = dose if it differs, or a comment. The list is not random: actives were taken first. Their share in the collection is about 3.2%.

SMILES	DSG3 Ab inh	Apaf-1 inh	MEKK2 WT-MEK5	MEKK2 mut-MEK5	MEKK3 PB1 HTS	UBC13 polyUb
O=C(CSc1nnc(-c2ccccc2F)o1)NC1CC1	.	4	.	.	.	-17
O=C(/C=C/c1cccc(F)c1)N1CCc2ccccc21	18*	-5	102	0	102	6
COc1cc(C(=O)O)ccc1OCc1ccncc1	109	-7	99	7	101	6
O=C1NN(c2cccc(Br)c2)C(=O)/C1=C/c1ccc(-c2cc([N+](=O)[O-])ccc2O)o1	82*	15	29*[inhibitor]	-15	36*[inhibitor]	-112
Cc1ccc(N(CC(=O)NC(C)(C)C)C(=O)CNC(=O)c2cccs2)c(C)c1	81*	9	90	-7	90	3
O=C(/C=C/C(=O)NCc1cccs1)NCc1cccs1	72*	-21	103	11	105	3
COc1cc(CCC(=O)OCC(=O)Nc2ncc(Cl)cc2Cl)cc(OC)c1OC	113	0	93	14	98	1
Cc1cccc(OCC(O)Cn2ccnc2C)c1 (stereo not drawn)	115	-11	116	4	107	14
CC(C)CNC(=O)C(=O)NCc1ccccn1	15*	-5	96	-5	97	7
CN(C(=O)Nc1ccccc1)C1CCS(=O)(=O)C1 (stereo not drawn)	103	-9	110	5	104	4
CCCCNC(=O)c1ccc2nc(-c3ccco3)c(-c3ccco3)nc2c1	95	28	94	4	99	-79
COc1cc(OC)cc(C(=O)Nc2nc(-c3ccccc3)c(-c3ccccc3)o2)c1	100	5	108	2	154*	-16
C/C=C\C=C/C(=O)Nc1cccc(C2=NOC3(C2)C[C@@H](C(N)=O)N(C(=O)C2(C)CC2)C3)c1 (stereo partly drawn)	91*	1	98	5	98	-1
CC(C)(C)NS(=O)(=O)c1ccc(CCC(=O)Nc2ccc3c(c2)OCO3)cc1	-0.5*	1	112	6	109	-1
Nc1ccc(S(=O)(=O)NNC(=O)C(=O)NNc2ccccn2)cc1	99	-7	.	.	.	93*
CN(Cc1nccn1C)C(=O)CC1C(=O)NCCN1Cc1ccc(F)cc1Cl (stereo not drawn)	116	9	98	3	99	10
O=C(CSc1nnc(CCCO)n1-c1ccccc1)Nc1nccs1	107	-16	96	0	96	8
CNC[C@H](Cc1cccc2ccccc12)NC[C@H](CCSC)NCC1CCC(C(C)(C)C)CC1 (stereo partly drawn)	.	65*	.	.	.	86*
O=C(O)c1cccc(S(=O)(=O)N2CCN(S(=O)(=O)c3ccc4ccccc4c3)CC2)c1	103	5	.	.	.	1
O=C(CNC(=O)Cc1ccccc1)N=Nc1c(O)[nH]c2ccccc12	.	6	100	3	101	-7
COc1cc(CNc2ccc(CNc3ncn[nH]3)cc2)cc(Cl)c1OCc1ccccc1	82*	25	96	13	102	-4
Nc1nc(N)nc(-c2ccccc2-c2nc(N)nc(N)n2)n1	74*	10	102	-2	97	-2
CC1CCCN(S(=O)(=O)c2cccc(C(=O)NCC3CCCO3)c2)C1 (stereo not drawn)	96	-6	.	.	.	6
CC(NC(=O)c1cc(S(=O)(=O)N2CCOCC2)cn1C)c1ccccc1 (stereo not drawn)	103	6	98	-6	96	2
COc1ccc(CN2CCN(S(=O)(=O)c3ccc(F)cc3)CC2)cc1OC	82	-18	22*[inhibitor]	-18	13*[inhibitor]	-6
SMILES	DSG3 Ab inh	Apaf-1 inh	MEKK2 WT-MEK5	MEKK2 mut-MEK5	MEKK3 PB1 HTS	UBC13 polyUb
CCOC(=O)Cc1csc(NC(=O)c2c(O)c3c(n(CC(C)C)c2=O)CCCC3)n1	106	-1	-3.0*	2	100	-10
O=C(c1ccc(NS(=O)(=O)c2ccc3[nH]c(=O)[nH]c3c2)cc1)N1CCN(c2ccccc2O)CC1	95	7	.	.	.	-4
CCOc1ccccc1OCCCOc1ccc(C)cc1Cl	.	13	108	5	108	-2
O=C(CCCN1C(=O)c2cccc3cccc(c23)C1=O)NCc1cccnc1	112	-16	88	-9	102	2
COc1ccc(-n2c(SCC(=O)Nc3nccs3)nnc2-c2ccc(Cl)cc2)cc1	-1.0*	.	.	.	.	.
Cc1nnc(-c2ccc(N3CCOCC3)c([N+](=O)[O-])c2)o1	98	3	.	.	.	-35
O=C1NCCCc2c1oc1ccc(O)cc21	105	1	96	-3	100	-6
CCOC(=O)c1coc(C(=O)OCC)c1C(=O)OCC	106	.	.	.	.	.
O=C(N/N=C/c1ccc(F)cc1)c1ccccc1	97	-2	96	-4	108	-6
CCCCc1nnc(NC(=O)c2ccccc2OCc2c(C)noc2C)s1	102	18	.	.	.	2
Cc1ccc(-n2cnnn2)cc1Cl	103	3	89	-10	99	0
O=C(c1ccc(NS(=O)(=O)c2cccc([N+](=O)[O-])c2)cc1)N1CCN(C(=O)c2ccco2)CC1	95	2	.	.	.	-3
COc1ccc(-c2cn(CCC(=O)O)c(C)n2)cc1	103	-7	.	.	.	0
CCC(C)N(C(=O)COC(=O)c1cc([N+](=O)[O-])ccc1N1CCOCC1)C1CCS(=O)(=O)C1 (stereo not drawn)	102	78*	.	.	.	-13
O=C(COC(=O)/C=C/c1cccc(F)c1)Nc1ncccn1	83*	-17	99	-1	102	-3
CCCC(C(=O)Nc1cccc(S(=O)(=O)N2CCCC2)c1)c1ccccc1 (stereo not drawn)	8.0*	13	.	.	.	-3
CCOC(=O)c1c(NC(=S)NC(C)=O)sc(C)c1C	71*	12	90	6	98	-16
COc1ccc(-c2csc3ncnc(N4CCN(S(=O)(=O)c5ccc(C)cc5)CC4)c23)cc1	69*	27	.	.	.	4
CC(C)c1ccc(NC(=O)CN2C(=O)COc3ccc(S(=O)(=O)N4CCOCC4)cc32)cc1	74*	8	94	-5	98	-1
CC1=N/C(=C\c2ccc([N+](=O)[O-])cc2)C(=O)N1c1ccc(F)cc1F	87	14	103	1	103	-15
O=C(NCCN1CCCC1)c1ccc2c(c1)N(Cc1cccc(Cl)c1)C(=O)c1ccccc1S2(=O)=O	118	12	122	12	99	10
CC1=C(Nc2ccc(C(=O)O)cc2)C(=O)c2ccccc2C1=O	95	18	104	1	104	-65

Source: PubChem (several laboratories)
